Measured values taken from ChEMBL document CHEMBL4513216, “Probing the Open Global Health Chemical Diversity Library for Multistage-Active Starting Points for Next-Generation Antimalarials” (ACS Infect Dis, 2020).

Assay: Toxicity liver stage against HepG2, at 10uM
Format: cell-based
Design: test concentration 10 uM, cell line HepG2-A16-CD81EGFP
Settings: human, HepG2-A16-CD81EGFP cells; read-out: INHIBITION
In short: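 Uninfected HepG2-A16-CD81EGFP cells, 3 × 10^3 per well, 1536-well, plated on prespotted compound at 10 μM final, parasite-free screening media added to match infected plates; puromycin 10 μM positive, DMSO 0.5% negative; run in parallel with 48 h PbLuc assay at 37 °C, 5% CO2; viability by CellTiter-Glo luminescence, normalized to controls.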

| SMILES | cytotoxicity at 10 µM [%] |
| --- | --- |
| CC(=O)NCC1CCN(C(=O)NCCOc2ccc3c(c2)CCC3)CC1 | -5.31 |
| CCOC(=O)c1nnc2ccccc2c1N1CCOC(C)(C)C1 | 13.8 |
| Cc1ccc(SCCCNC(=O)c2cn(C3CCC(N)CC3)nn2)cc1 (stereo unspecified) | -8.33 |
| CC(C)(CNc1c(C#N)cnc2ccc(Cl)cc12)C(N)=O | 9.19 |
| CN(C)C(=O)CN1CCCC(CCCc2ccccn2)(C(N)=O)C1 (stereo unspecified) | -23.2 |
| CCC(CC)c1cc(CNC(=O)N2CCCC(C(=O)NC)C2)on1 (stereo unspecified) | -18.6 |
| O=C(Nc1cnn(CC(=O)N2CCCCO2)c1)c1ccsc1 | -1.23 |
| Cc1nc(CN2CCOC(CNc3cccnn3)C2)cs1 (stereo unspecified) | -12 |
| Cc1cc2cccc(C(=O)N3CCOC4(CNCCOC4)C3)c2o1 (stereo unspecified) | -2.21 |
| O=C(CCC(=O)N1CCCC1c1cccs1)N1CCc2sccc2C1 (stereo unspecified) | -8.45 |
| COCCCN1C(=O)CC[C@H]2CN(Cc3ncc[nH]3)CC[C@H]21 | -0.462 |
| CCC(C)NC(=O)N1CCCn2cnc(CO)c2C1 (stereo unspecified) | -9.35 |
| Cc1nn(Cc2ccccc2)c(C)c1CNC1CCc2ncnn2C1 (stereo unspecified) | -1.04 |
| CN1CCCC(c2cccc(CCC(=O)NCC3(C)COC3)n2)C1 (stereo unspecified) | -8.24 |
| CC(NCCn1cccn1)c1ccccc1F (stereo unspecified) | -3.21 |
| COC(=O)c1cccc2nc([C@H]3CCN(Cc4ccccc4)C3)oc12 | 6.06 |
| CNC(=O)c1ccc(-c2ccc(CNS(=O)(=O)N(C)C)cc2)nc1C | -2.05 |
| N#Cc1ccc(SCCCO)c(F)c1 | 5.11 |
| CCc1cnc(CCNC(C)CC(=O)Nc2cccc(C)c2C)s1 (stereo unspecified) | 6.69 |
| Cc1nn(C)c(C)c1CCC(=O)N1CCc2sccc2C1 | 16.3 |
| Cc1c(NC(=O)N(C)CCO)cccc1OC1CCCC1 | -0.172 |
| NC(=O)c1nnn(-c2ccc(Br)cc2)n1 | 6.56 |
| Cn1cc(Br)cc(NC(=O)CC2CCC2)c1=O | -8.15 |

| SMILES | cytotoxicity at 10 µM [%] |
| --- | --- |
| COc1ccccc1Oc1ncccc1CNC(=O)[C@@H](C)NC(C)=O | -2.61 |
| O=C(c1ccsc1)N1CCN2C[C@H](OCc3cccnc3)C[C@H]2C1 | 0.59 |
| COc1ccc(N2CCN(C(=O)[C@@H]3C[C@@H](O)CN3)CC2(C)C)cc1 | 4.95 |
| CC1CN(c2ccc(CNC(=O)NCc3ccoc3)cn2)CCO1 (stereo unspecified) | 4.38 |
| O=C(CCCn1cncn1)N1CCC2(CCCNC2=O)C1 (stereo unspecified) | -3.89 |
| CCC(C(=O)NCCc1ccn(-c2ccccc2)n1)N1CCCC1=O (stereo unspecified) | 6.18 |
| CCOc1ccc(CNCCCn2ccnc2)cc1Cl | -9.51 |
| O=C(NCCN1CCCCC1)c1cccc(Cl)c1Cl | 6.04 |
| N#Cc1cccnc1NCCNC(=O)NCCSC(F)(F)F | 1.2 |
| O=C(c1cnn2cccnc12)N1CCCC(n2ccnc2)C1 (stereo unspecified) | -29.7 |
| CCc1nc(CN2CCCN(Cc3noc(C4CC4)n3)CC2)cs1 | -7.35 |
| O=C(O)C1(n2ccnc2)CCN(Cc2cc3ccccc3o2)CC1 | -6.34 |
| NC(=O)c1ccc(NC(=O)Cn2cc(I)cn2)cc1 | 8.49 |
| CN(Cc1ncc(-c2ccccc2C(=O)O)s1)c1ncccn1 | 1.69 |
| O=C1CN(C(=O)c2cc(Cl)ccc2F)c2ccccc2N1 | 79.6 |
| COc1ccc(C2CCCN2S(=O)(=O)c2cc(F)ccc2F)cc1 (stereo unspecified) | 0.585 |
| Cc1nc(C)n(CC2CCCN2CC(=O)Nc2ccnn2C(C)C)n1 (stereo unspecified) | -14 |
| O=C(C1CC1)N1CCN(Cc2ccncc2)c2ncccc2C1 | -3.88 |
| CCN(CC)S(=O)(=O)N1CC[C@H](c2ccccc2)[C@H]2NCCCC[C@H]21 | -39.5 |
| CC(C)(C)c1nc(NS(=O)(=O)c2cccc(F)c2)no1 | -10.8 |
| COCC(=O)NC[C@H]1C[C@@H]2CCN1C[C@@H]2CN1CCc2ccccc2C1 | -1.33 |
| N#Cc1cn(CC(=O)NC2CC2)c2ccc(Br)cc2c1=O | 27.4 |
| COCC[C@]1(O)CCN(Cc2nnc(C)s2)C[C@H]1C | 8.62 |
